ChEMBL document CHEMBL4765378, “Discovery of simplified benzazole fragments derived from the marine benzosceptrin B as necroptosis inhibitors involving the receptor interacting protein Kinase-1” (Eur J Med Chem, 2020)
Active and inactive are the calls of the source. The calls are words filed in the database; no cut-off is given here.

What was measured:
[1] = Cytotoxicity against human FADD-deficient Jurkat I 2.1 cells assessed as reduction in cell viability at 10 uM measured after 24 hrs by MTS assay; assay type: cell-based; conditions: jurkat i 2.1, 24 h
[2] = target: Cyclin-dependent kinase 5/CDK5 activator 1 (Homo sapiens, UniProt Q00535); assay: Inhibition of human recombinant CDK5/p25 expressed in bacterial expression using histone H1 as substrate by ADP-glo assay
CDK9/cyclin T1 = CDK9/cyclin T1 (Homo sapiens, UniProt P50750); assay: Inhibition of human recombinant CDK9/cyclin T expressed in baculovirus infected Sf9 insect cells using YSPTSPSYSPTSPSYSPTSPSKKKK as substrate by ADP-glo assay
[3] = Cytotoxicity against human FADD-deficient Jurkat I 2.1 cells assessed as reduction in cell viability at >25 uM measured after 24 hrs by MTS assay; assay type: cell-based; conditions: jurkat i 2.1, 24 h
[4] = target: Casein kinase I isoform epsilon (Homo sapiens, UniProt P49674); assay: Inhibition of recombinant human CK1epsilon expressed in baculovirus infected Sf9 insect cells using RRKHAAIGSpAYSITA as substrate by ADP-glo assay
[5] = target: T1, Tyrosine-protein kinase JAK3 (Homo sapiens, UniProt P52333); assay: Inhibition of recombinant human JAK3 C-terminal domain (781 to 1124 residues) expressed in baculovirus infected Sf9 insect cells using GGEEEEYFELVKKKK as substrate by ADP-glo assay
T1 sequence (P52333 whole entry): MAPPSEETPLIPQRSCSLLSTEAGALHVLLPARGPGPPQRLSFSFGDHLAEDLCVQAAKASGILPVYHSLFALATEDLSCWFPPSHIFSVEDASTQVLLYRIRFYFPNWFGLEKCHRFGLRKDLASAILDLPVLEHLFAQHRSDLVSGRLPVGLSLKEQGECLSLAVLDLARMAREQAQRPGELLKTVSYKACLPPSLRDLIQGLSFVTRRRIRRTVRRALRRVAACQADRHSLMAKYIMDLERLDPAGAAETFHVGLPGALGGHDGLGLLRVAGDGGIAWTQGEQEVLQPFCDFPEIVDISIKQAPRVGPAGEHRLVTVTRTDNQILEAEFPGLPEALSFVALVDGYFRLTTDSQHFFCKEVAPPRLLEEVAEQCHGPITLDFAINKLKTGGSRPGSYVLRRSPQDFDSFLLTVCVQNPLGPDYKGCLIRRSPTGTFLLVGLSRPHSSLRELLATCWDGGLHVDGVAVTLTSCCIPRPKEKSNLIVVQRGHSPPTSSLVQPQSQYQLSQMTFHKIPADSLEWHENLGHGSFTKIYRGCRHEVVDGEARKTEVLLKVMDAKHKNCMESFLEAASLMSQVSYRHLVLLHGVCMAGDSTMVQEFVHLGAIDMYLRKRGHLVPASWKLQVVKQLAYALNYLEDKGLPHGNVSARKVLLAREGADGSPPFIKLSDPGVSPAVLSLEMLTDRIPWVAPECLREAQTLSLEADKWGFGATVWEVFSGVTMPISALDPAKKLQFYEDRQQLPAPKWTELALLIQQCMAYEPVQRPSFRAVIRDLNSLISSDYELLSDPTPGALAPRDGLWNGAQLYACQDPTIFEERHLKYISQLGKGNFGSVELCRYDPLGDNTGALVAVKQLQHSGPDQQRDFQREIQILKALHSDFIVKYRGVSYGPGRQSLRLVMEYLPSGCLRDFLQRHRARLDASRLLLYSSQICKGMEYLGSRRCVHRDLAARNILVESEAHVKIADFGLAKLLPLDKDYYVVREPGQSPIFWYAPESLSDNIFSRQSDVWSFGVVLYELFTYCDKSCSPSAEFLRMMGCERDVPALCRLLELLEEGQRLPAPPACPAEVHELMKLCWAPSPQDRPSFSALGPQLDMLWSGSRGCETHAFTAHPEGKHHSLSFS

Jurkat [6] = assay: Protection against TRAIL-induced apoptosis in human Jurkat assessed as increase in cell viability at 0.1 to 50 uM measured after 24 hrs by MTS assay; assay type: functional, cell-based; conditions: dose 0.1-50 µM
Summary of the method: (§1)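 Jurkat wild-type cells treated with TRAIL-Flag (20 ng/mL) or staurosporine (100 nM) together with increasing compound doses for 24 h; viability by MTS reduction as % of DMSO-treated cells; mean ± SD, n = 3.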

Jurkat [7] = assay: Protection against staurosporine-induced apoptosis in human Jurkat assessed as increase in cell viability at 0.1 to 50 uM measured after 24 hrs by MTS assay; assay type: functional, cell-based; conditions: dose 0.1-50 µM; summary of the method: as §1

CDK9/cyclin T1, sequence (O60563 whole entry): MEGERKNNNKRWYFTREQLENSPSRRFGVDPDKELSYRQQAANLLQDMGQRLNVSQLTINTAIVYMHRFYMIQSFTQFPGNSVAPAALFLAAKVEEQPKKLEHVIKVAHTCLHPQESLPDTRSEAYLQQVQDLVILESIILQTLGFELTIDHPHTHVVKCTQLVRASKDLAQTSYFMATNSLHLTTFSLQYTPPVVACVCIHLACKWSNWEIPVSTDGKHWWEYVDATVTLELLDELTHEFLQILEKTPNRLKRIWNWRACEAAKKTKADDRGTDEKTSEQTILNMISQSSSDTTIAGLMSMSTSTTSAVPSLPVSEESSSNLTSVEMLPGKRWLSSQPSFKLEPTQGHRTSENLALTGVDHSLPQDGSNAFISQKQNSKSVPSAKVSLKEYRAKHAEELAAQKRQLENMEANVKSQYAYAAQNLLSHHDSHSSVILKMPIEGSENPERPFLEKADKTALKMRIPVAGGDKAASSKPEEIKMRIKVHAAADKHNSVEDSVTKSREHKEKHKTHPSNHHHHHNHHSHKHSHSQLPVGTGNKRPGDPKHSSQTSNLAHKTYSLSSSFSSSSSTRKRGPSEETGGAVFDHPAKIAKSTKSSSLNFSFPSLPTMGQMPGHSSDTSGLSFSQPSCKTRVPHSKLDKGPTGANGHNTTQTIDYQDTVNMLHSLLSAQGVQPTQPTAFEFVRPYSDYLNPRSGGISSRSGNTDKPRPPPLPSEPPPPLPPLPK
CDK9/cyclin T1, sequence (P50750 whole entry): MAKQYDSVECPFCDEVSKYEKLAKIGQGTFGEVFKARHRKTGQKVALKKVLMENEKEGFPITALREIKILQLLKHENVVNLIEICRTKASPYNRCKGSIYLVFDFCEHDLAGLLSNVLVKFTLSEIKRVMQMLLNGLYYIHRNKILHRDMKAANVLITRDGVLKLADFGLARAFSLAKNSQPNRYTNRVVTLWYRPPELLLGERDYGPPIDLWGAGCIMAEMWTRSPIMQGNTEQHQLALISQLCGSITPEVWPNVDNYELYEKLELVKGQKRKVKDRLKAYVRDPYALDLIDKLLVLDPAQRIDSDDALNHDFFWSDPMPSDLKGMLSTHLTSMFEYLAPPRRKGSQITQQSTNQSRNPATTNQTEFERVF
Casein kinase I isoform epsilon, sequence (P49674 whole entry, the tested form may be a part, canonical isoform): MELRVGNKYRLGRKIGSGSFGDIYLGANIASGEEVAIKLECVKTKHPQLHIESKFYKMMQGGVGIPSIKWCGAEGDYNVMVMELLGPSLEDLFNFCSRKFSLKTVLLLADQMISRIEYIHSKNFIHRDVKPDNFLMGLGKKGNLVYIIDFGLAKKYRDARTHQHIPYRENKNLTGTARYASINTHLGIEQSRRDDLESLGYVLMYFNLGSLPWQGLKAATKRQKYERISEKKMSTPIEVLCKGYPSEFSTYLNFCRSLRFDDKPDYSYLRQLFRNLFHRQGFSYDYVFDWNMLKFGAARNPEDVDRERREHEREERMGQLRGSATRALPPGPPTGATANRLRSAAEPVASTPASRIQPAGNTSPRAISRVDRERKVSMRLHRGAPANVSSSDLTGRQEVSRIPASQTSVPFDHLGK
Cyclin-dependent kinase 5/CDK5 activator 1, sequence (Q00535 whole entry): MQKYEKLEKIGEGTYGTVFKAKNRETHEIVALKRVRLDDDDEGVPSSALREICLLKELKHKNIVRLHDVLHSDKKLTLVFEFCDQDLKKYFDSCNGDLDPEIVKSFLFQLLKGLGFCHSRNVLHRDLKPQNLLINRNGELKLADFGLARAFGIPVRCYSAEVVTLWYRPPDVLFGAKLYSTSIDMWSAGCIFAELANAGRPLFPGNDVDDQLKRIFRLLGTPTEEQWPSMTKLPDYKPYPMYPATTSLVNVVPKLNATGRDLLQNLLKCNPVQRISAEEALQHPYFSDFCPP
Cyclin-dependent kinase 5/CDK5 activator 1, sequence (Q15078 whole entry, further chain): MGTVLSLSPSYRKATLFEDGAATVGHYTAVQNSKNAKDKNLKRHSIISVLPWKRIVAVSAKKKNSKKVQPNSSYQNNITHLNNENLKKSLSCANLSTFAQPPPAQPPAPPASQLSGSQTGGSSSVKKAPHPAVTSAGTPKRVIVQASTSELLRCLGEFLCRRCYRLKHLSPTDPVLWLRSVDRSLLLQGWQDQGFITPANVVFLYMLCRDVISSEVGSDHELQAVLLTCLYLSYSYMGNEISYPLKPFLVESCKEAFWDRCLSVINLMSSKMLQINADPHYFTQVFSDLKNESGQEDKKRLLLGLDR

Row | IC50 [2] [µM] | IC50 (CDK9/cyclin T1) [µM] | IC50 [4] [µM] | IC50 [5] [µM] | Compound | Activity [1] | Activity [3] | Activity (Jurkat [6]) | Activity (Jurkat [7])
1 | > 10 | 0.48 | > 10 | > 10 | CCCCNc1nc2ccc([N+](=O)[O-])cc2[nH]1 | Non-Toxic | Toxic |  | 
2 | > 10 | > 10 | > 10 | > 10 | CCCCNc1nc2cc([N+](=O)[O-])ccc2s1 | Non-Toxic |  | inactive | inactive
